Experiments:
MCF7 [1] = experiment: Antiproliferative activity against human MCF7 cells assessed as inhibition of cell viability after 72 hrs by MTT assay; assay type: functional, cell-based; details: MCF7, 72 h
Outline: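 MCF-7 cells grown in Eagle's MEM with 10% fetal calf serum, 2 mM L-glutamine, penicillin/streptomycin and 1% non-essential amino acids. Seeded at 2.5×10^4 cells/mL, 24 h at 37 °C, 5% CO2. Dosed from ethanol stocks at 1 nM–100 μM final (vehicle 1% v/v ethanol), 72 h. MTT 1 mg/mL for 2 h in dark, DMSO solubilisation, absorbance 595 nm. Viability relative to vehicle; mean ± S.E.M., at least two experiments in triplicate.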

Estrogen receptor = target: T1, Estrogen receptor (Homo sapiens, UniProt P03372); experiment: Displacement of fluorescent estrogen ligand from recombinant human full length untagged ERalpha expressed in baculovirus infected insect cells incubated in dark for 2 hrs by Beacon single-tube fluorescent polarization assay
T1 sequence (P03372 whole entry): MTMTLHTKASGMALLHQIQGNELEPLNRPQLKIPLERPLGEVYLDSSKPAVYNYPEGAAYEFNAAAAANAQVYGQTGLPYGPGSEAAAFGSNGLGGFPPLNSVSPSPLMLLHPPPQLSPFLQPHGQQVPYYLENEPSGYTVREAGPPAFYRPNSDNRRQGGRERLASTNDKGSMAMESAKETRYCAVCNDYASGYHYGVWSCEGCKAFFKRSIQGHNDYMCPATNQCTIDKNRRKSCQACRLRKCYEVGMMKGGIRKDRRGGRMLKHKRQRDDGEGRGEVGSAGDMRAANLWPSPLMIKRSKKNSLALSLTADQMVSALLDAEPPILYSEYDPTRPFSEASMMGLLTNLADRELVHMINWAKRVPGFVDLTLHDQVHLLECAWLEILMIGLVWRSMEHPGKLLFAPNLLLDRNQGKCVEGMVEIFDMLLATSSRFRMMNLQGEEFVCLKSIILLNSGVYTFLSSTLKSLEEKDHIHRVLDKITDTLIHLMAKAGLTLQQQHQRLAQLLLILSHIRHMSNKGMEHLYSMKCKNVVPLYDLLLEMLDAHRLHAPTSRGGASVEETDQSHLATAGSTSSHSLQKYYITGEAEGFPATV

Estrogen receptor beta = Estrogen receptor beta (Homo sapiens, UniProt Q92731); experiment: Displacement of fluorescent estrogen ligand from recombinant human full length untagged ERbeta expressed in baculovirus infected insect cells incubated in dark for 2 hrs by Beacon single-tube fluorescent polarization assay
Estrogen receptor beta, sequence (Q92731 whole entry): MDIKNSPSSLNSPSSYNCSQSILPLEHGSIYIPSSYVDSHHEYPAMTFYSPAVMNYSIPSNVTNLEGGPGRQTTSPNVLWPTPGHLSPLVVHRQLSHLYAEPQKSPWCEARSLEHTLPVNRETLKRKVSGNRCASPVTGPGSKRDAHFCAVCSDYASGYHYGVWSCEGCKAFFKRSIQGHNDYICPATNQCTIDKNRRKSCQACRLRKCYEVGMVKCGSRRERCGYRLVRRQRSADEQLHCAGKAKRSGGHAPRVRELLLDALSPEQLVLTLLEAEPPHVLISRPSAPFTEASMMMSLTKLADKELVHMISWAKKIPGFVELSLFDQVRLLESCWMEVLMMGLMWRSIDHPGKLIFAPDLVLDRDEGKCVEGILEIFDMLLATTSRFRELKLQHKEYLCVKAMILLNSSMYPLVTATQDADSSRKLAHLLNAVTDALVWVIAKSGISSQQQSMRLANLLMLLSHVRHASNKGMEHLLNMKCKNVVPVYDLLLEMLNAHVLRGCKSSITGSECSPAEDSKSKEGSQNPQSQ

MCF7 [2] = experiment: Toxicity in human MCF7 cells assessed as cell death at 10 uM incubated for 72 hrs by LDH assay relative to control; assay type: cell-based; details: mcf7, 72 h
Outline: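 LDH release assay (CytoTox 96). MCF-7 cells seeded at 1×10^4 cells/well for 24 h, dosed with ethanol vehicle (1% v/v) and incubated 72 h. Medium mixed with substrate for 20 min at room temperature in dark, stopped, absorbance read at 490 nm. Lysis is percent of a lysis-solution control (100% lysis, 45 min); three experiments in triplicate, mean ± SEM.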

[3] = Chemical stability of the compound in pH 9 phosphate buffer assessed as half life by HPLC method; assay type: physicochemical
Outline: (§1)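 Stock of 5 mg compound in 10 mL mobile phase; 30 μL diluted into 1 mL phosphate buffer (pH 4, 7.4 or 9, British Pharmacopoeia). Injected immediately and sampled at 0, 5, 30, 60, 90, 120 min and 21 h. HPLC with UV detection at 254 nm, acetonitrile:water 80:20 mobile phase, 1 mL/min over 10 min.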

[4] = Chemical stability of the compound in pH 7.4 phosphate buffer assessed as half life by HPLC method; assay type: physicochemical; outline: as §1
[5] = Stability in human plasma assessed as half life by HPLC method; assay type: ADME, cell-free
Outline: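 Human blood plasma (2.0 mL) mixed with PBS containing 10% DMSO (1.6 mL) and pre-warmed to 37 °C. Compound added as 400 μL of a 1.0 mg/mL stock. Aliquots of 100 μL quenched in 900 μL acetonitrile, centrifuged and filtered. Sampled every 15 min for 1 h, then hourly to 3 h, plus 24 h. C18 reverse-phase HPLC at 25 °C, H2O:ACN:MeOH mobile phase, 1.0 mL/min.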

[6] = Chemical stability of the compound in phosphate buffer at pH 4 assessed as compound remaining after 30 mins by HPLC method; assay type: physicochemical; details: read-out: Stability; outline: as §1

SMILES	IC50 (MCF7 [1]) [µM]	IC50 (Estrogen receptor) [µM]	IC50 (Estrogen receptor beta) [µM]	Activity (MCF7 [2]) [%]	half-life [3] [h]	half-life [4] [h]	half-life [5] [h]	remaining at 0.5 h [6] [%]
N#CC1=C(N)Oc2cc(O)ccc2C1c1ccccc1 (configuration not stated)	> 100	> 10	8.39	–	–	–	–	–
N#CC1=C(N)Oc2cc(O)ccc2C1c1ccc(OCCN2CCOCC2)cc1 (configuration not stated)	35.3	14	> 50	0	–	–	–	–
COC(=O)C1=C(N)Oc2cc(O)ccc2C1c1ccc(OCCN2CCOCC2)cc1 (configuration not stated)	> 100	109	0.63	–	–	–	–	–
COC(=O)C1=C(N)Oc2cc(O)ccc2C1c1ccc(OCCN2CCCC2)cc1 (configuration not stated)	19.6	0.02	0.35	0	–	–	–	–
CC/C(=C(\c1ccccc1)c1ccc(OCCN(C)C)cc1)c1ccccc1 [TAMOXIFEN]	–	–	–	13.4	–	–	–	–
CCOC(=O)C1=C(N)Oc2cc(O)ccc2C1c1ccc(OCc2ccccc2)cc1 (configuration not stated)	4.5	40.3	> 100	–	–	–	–	–
CCOC(=O)C1=C(N)Oc2cc(O)ccc2C1c1ccccc1 (configuration not stated)	> 100	2.36	0.61	–	–	–	–	–
N#CC1=C(N)Oc2cc(O)ccc2C1c1ccc(OCCN2CCCC2)cc1 (configuration not stated)	> 50	0.89	> 10	–	–	–	–	–
COC(=O)C1=C(N)Oc2cc(O)ccc2C1c1ccc(OCCN2CCCCC2)cc1 (configuration not stated)	16.2	0.05	0.22	0	–	–	–	–
CCCCOC(=O)C1=C(N)Oc2cc(O)ccc2C1c1ccc(OCCN2CCCCC2)cc1 (configuration not stated)	31.8	0.03	2.35	–	> 24	> 24	> 24	32
N#CC1=C(N)Oc2cc(O)ccc2C1c1ccc(OCCN2CCCCC2)cc1 (configuration not stated)	23.2	1.47	10.4	–	–	–	–	–
CCCCOC(=O)C1=C(N)Oc2cc(O)ccc2C1c1ccc(OCCN2CCCC2)cc1 (configuration not stated)	7.73	0.02	6.55	–	–	–	–	–
CCOC(=O)C1=C(N)Oc2cc(O)ccc2C1c1ccc(OCC)cc1 (configuration not stated)	> 100	–	–	–	–	–	–	–
CCOC(=O)C1=C(N)Oc2cc(O)ccc2C1c1ccc(OCCN2CCCC2)cc1 (configuration not stated)	27.3	1.41	3.1	0	–	–	–	–
CC(C)(C)OC(=O)C1=C(N)Oc2cc(O)ccc2C1c1ccc(OCCN2CCCCC2)cc1 (configuration not stated)	2.65	0.09	0.37	–	–	–	–	–
CCOC(=O)C1=C(N)Oc2cc(O)ccc2C1c1ccc(OCCN2CCOCC2)cc1 (configuration not stated)	18.8	0.22	2.44	0	–	–	–	–
CC(C)(C)OC(=O)C1=C(N)Oc2cc(O)ccc2C1c1ccc(OCCN2CCCC2)cc1 (configuration not stated)	10	0.01	0.67	–	–	–	–	–
COC(=O)C1=C(N)Oc2cc(O)ccc2C1c1ccc(O)cc1 (configuration not stated)	> 100	0.79	10	–	–	–	–	–
CCOC(=O)C1=C(N)Oc2cc(O)ccc2C1c1ccc(OCCN2CCCCC2)cc1 (configuration not stated)	8.75	0.02	0.06	0	> 24	> 24	> 24	27
COC(=O)C1=C(N)Oc2cc(O)ccc2C1c1ccccc1 (configuration not stated)	10.8	3.3	1.59	–	–	–	–	–
CCOC(=O)C1=C(N)Oc2cc(O)ccc2C1c1ccc(OC)c(OC)c1 (configuration not stated)	> 100	–	–	–	–	–	–	–
CCOC(=O)C1=C(N)Oc2cc(O)ccc2C1c1ccc(O)cc1 (configuration not stated)	> 100	–	–	–	–	–	–	–

— ChEMBL document CHEMBL4627260, “Optimisation of estrogen receptor subtype-selectivity of a 4-Aryl-4H-chromene scaffold previously identified by virtual screening” (Bioorg Med Chem, 2020)
